Hits are enriched below; roughly 1.9% of the tested compounds scored in any of these assays.
NR2E3 ag-1: activates human photoreceptor nuclear receptor NR2E3. Q9Y5X4. inhibition of corepressor binding, % at 4.78 µM. 320,000 tested, 0.12% active. GST-NR2E3/biotin-RetCOR TR-FRET, 1536-well;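 active = percent inhibition above the cutoff of mean plus 3 SD of all tested compounds, set per screening campaign, cut at about 20% in these data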;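 also: 0% = DMSO wells and 100% = biotin wells as full block of FRET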
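system = GST-tagged NR2E3 plus biotinylated RetCOR corepressor | input = 1.35 nM GST-NR2E3 | also added = 7 nM biotin-RetCOR | schedule = 5 h incubation at 4 °C | measured by = TR-FRET with europium anti-GST and streptavidin-D2, 340 nm excitation | read-out = percent loss of FRET ratio relative to control wells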
NR2E3 ag-2: activates human NR2E3 receptor. Q9Y5X4. CHO-S Gal4-NCOR/VP16-NR2E3 two-hybrid, luciferase. inhibition of corepressor binding, % at 3.98 µM. 360,000 tested, 0.35% active. AID 602229;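 active = inhibition above the mean of all tested compounds plus 3 SD, cut at about 70% in these data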;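 also: 0% = DMSO with NR2E3 transfected cells and 100% = cells lacking NR2E3 construct; higher means lower luciferase signal from less NR2E3 corepressor binding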
MT1-MMP act inh: blocks activation of human MT1-MMP | P50281 | AID 651647 | GFP/RFP ratio change, % at 20 µM | 360,000 tested, 0.061% active | HT1080 RFP-PRO-GFP cells, GFP/RFP ratio fluorescence, overnight; percent of plate control window, DMSO zero;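 active = GFP/RFP ratio change of at least 30% with cell ATP level not reduced by more than half and red fluorescence within 50% of control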
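Assay system – RFP-PRO-GFP reporter HT1080 cells · Compound dosing – single dose of 20 µM compound, 1% DMSO final · Incubation – overnight compound exposure at 37 °C · Measure – GFP/RFP fluorescence ratio · Benchmarks – DMSO wells and RFP-L50D-GFP cells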
SKN-1 block: C. elegans SKN-1 inhibition; inhibition, % at 21.8 µM; C. elegans VP596 Pgst-4::GFP/RFP ratio, acrylamide-induced, 24 h; 360,000 tested, 0.49% active;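 active = interference check ratio from 0.5 to 1.5 plus GFP to RFP signal ratio inhibition reaching or exceeding a fixed threshold, cut at about 30% in these data, passing the limit was not always enough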
NR1D1 modulator: Rev-erb alpha (human) modulation | activity, % at 10 µM | AID 1259318 | 370,000 tested, 0.79% active | Rev-erbα–FITC-DNA binding, fluorescence polarization, 90 min;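 active = activity above about 14%, limit read from the data; passing the limit was not always enough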;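 also: 0% = DMSO wells with 35 nM protein and 100% = DMSO wells with 750 nM protein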
Target sequence (P20393 whole entry, looked up): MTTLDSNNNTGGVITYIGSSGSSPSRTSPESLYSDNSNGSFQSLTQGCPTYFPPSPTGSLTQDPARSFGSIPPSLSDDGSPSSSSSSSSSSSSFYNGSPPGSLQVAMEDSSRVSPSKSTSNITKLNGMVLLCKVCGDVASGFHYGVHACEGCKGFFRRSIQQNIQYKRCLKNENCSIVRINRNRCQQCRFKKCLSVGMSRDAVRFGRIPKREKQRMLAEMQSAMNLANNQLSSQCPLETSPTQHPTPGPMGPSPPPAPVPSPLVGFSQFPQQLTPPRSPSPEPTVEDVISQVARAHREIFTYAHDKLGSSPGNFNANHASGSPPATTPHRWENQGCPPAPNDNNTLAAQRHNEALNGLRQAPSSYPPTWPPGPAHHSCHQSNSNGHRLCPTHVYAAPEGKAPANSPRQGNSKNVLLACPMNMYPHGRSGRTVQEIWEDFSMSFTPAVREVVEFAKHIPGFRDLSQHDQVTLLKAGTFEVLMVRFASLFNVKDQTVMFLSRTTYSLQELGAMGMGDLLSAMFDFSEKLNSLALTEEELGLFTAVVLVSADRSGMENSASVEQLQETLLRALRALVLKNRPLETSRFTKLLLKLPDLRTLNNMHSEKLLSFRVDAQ
PG9 binder: PG9 antibody binding by small molecule | TR-FRET gp120-PG9 antibody binding | inhibition, % at 6.7 µM | 360,000 tested, 0.43% active; in the data active = inhibition above about 8.5%
NR2E3 ag confirm: confirmation of human NR2E3 agonists; 2,300 tested, 51% active; shares compounds with NR2E3 ag-2; inhibition, % at 3.98 µM; CHO-S mammalian two-hybrid NR2E3-NCOR, luciferase luminescence; AID 624378;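 active = average inhibition above a cutoff equal to the mean inhibition of all tested compounds plus one SD, cut at about 70% in these data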;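 also: 0% = DMSO in NR2E3 cells and 100% = DMSO in cells lacking NR2E3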
VP16 counter: reduces GAL4-VP16 reporter signal in NR2E3 counterscreen | shares compounds with NR2E3 ag-2 | CHO-S GAL4-VP16 luciferase reporter, luminescence | inhibition, % at 3.98 µM | 2,300 tested, 29% active | AID 624379;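 active = mean inhibition above a cutoff equal to the average over all tested compounds plus one standard deviation, cut at about 70% in these data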;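 also: luciferase from a UAS reporter driven by GAL4-VP16 transactivation; 0% = DMSO with VP16-transfected cells and 100% = DMSO with cells lacking VP16; higher means less reporter light so more repression of VP16 activity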
An asterisk follows results filed as active.

`COc1cc(CCc2ccccc2)c(C(=O)O)c(O)c1CC=C(C)C` gave NR2E3 ag-2 85*, MT1-MMP act inh -6, SKN-1 block 3, NR1D1 modulator -8, PG9 binder 0, NR2E3 ag confirm 99* and VP16 counter 78*.
For CC(C)CCC(CCNCc1ccccn1)c1ccc2c(c1)OCO2 (stereo not given) the results were NR2E3 ag-1 1, NR2E3 ag-2 19, SKN-1 block -7, NR1D1 modulator 0 and PG9 binder 2.
For CCOC(=O)c1ccc(NC(=O)CSc2nnc(-c3cccc(C)c3)n2C)cc1 the results were NR1D1 modulator 3.
Screening COC(=O)[C@]12C[C@H](CC(=O)N3CCCC3)C(=O)N(Cc3ccc4c(c3)OCO4)C1=C[C@H](C(C)(C)C)O[C@@H]2C returned NR1D1 modulator 2 and PG9 binder -1.
For O=C(O)c1ccccc1C(=O)Nc1ccc(Oc2cccc3ccccc23)cc1 the results were NR2E3 ag-2 67, MT1-MMP act inh -5, SKN-1 block 11, NR1D1 modulator -7, PG9 binder -1, NR2E3 ag confirm -16 and VP16 counter 23.
`Cc1ccc(-c2nc(CS(=O)CC(=O)N3CCN(c4ccc(F)cc4)CC3)c(C)o2)cc1` (stereo not given) gave NR2E3 ag-1 3, NR2E3 ag-2 53, MT1-MMP act inh 2, SKN-1 block 17, NR1D1 modulator -2, PG9 binder -3, NR2E3 ag confirm 29 and VP16 counter 40.
For Cc1cc(C(=O)NNc2ccc(Cl)cc2)no1 the results were NR2E3 ag-1 1, NR2E3 ag-2 64, MT1-MMP act inh 3, SKN-1 block -1, NR1D1 modulator 3, PG9 binder -1, NR2E3 ag confirm 34 and VP16 counter 6.
For CNC(=S)Nc1sc2c(c1C(=O)OC)CCC2 the results were NR2E3 ag-1 4, NR2E3 ag-2 -13, MT1-MMP act inh 0, SKN-1 block -7, NR1D1 modulator 2 and PG9 binder -2.
For O=C(OCC#CCSc1nnc(-c2cccc3ccccc23)o1)c1ccccc1F the results were NR1D1 modulator -2.
Screening C[C@@H]1CCCN1c1cccc2c1S(=O)(=O)N1CC[C@H](C1)O2 returned NR1D1 modulator 0.
Screening NC(=O)c1ncn([C@@H]2O[C@H](C(=O)Nc3ccc(Oc4ccccc4)nc3)[C@@H](O)[C@H]2O)n1 returned NR1D1 modulator 5 and PG9 binder -1.
For S=c1[nH]ncc2ccccc12 the results were NR2E3 ag-1 4, NR2E3 ag-2 -5, MT1-MMP act inh 2, SKN-1 block 2, NR1D1 modulator 4 and PG9 binder 0.
Cc1ccc(OCCNS(=O)(=O)c2ccc(N3CCCC3=O)cc2)cc1 was read as NR2E3 ag-1 2, NR2E3 ag-2 61, MT1-MMP act inh -3, SKN-1 block 7, NR1D1 modulator 1, PG9 binder -2, NR2E3 ag confirm 86* and VP16 counter 72*.
For Nc1ccn([C@@H]2O[C@H](C(=O)N[C@H](Cc3ccccc3)C(=O)N3CCSC3)[C@@H](O)[C@H]2O)c(=O)n1 the results were NR1D1 modulator 2 and PG9 binder -2.
For CC(C)(C)C(=O)CSc1nnc(SCc2cccc3ccccc23)s1 the results were NR1D1 modulator -3.
Screening Cn1cncc1[C@@](N)(c1ccc(Cl)cc1)c1ccc2c(c1)c(-c1cccc(Cl)c1)cc(=O)n2C returned NR1D1 modulator 14.
